M4 PAM – CHRM4 positive allosteric modulation | activation, % at 3 µM | P08173 | 0.4% of 360,000 active | AID 624126 | CHO-K1 hM4/Gqi5, Fluo-8 calcium fluorescence, ACh EC20; 0% = ACh EC20, 100% = maximal ACh;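 active means activation above its plate's cutoff, the mean activation of sample wells plus 3 SD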
CHRM4 antagonist – antagonists of human muscarinic M4 receptor (CHRM4); P08173; CHO-hM4 cells, ACh EC80, Fluo-8 calcium fluorescence; inhibition, % at 3 µM; 0.73% of 360,000 active; AID 624125;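 active means inhibition above its plate's cutoff, the mean inhibition of sample wells plus 3 SD, cut at about 27% in these data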;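 further: 0% = acetylcholine EC80 with DMSO and 100% = DMSO without agonist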
CHRM5 PAM – CHRM5 positive allosteric modulation | P08912 | CHO-K1 hM5, Fluo-8 calcium, ACh EC20 PAM; 0% = ACh EC20, 100% = ACh EC100 | activation, % at 3 µM | 0.3% of 360,000 active | AID 624038;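 active means activation above the run cutoff, the mean activation of all test compounds plus 3 SD, cut at about 18% in these data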
Target sequence (P08912 whole entry, looked up): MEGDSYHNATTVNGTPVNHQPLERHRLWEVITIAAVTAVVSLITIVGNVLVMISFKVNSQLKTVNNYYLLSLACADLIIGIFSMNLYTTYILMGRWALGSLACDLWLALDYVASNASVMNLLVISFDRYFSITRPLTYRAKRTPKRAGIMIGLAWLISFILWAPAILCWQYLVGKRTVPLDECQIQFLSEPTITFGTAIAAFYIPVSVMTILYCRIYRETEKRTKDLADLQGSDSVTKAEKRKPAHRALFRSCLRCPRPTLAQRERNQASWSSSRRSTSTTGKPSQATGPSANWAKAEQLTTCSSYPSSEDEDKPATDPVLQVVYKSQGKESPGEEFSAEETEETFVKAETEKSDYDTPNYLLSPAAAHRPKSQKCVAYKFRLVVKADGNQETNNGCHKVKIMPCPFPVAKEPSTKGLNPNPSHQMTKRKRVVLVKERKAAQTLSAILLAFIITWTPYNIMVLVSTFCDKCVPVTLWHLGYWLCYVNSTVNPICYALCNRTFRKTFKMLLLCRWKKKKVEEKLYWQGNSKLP
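Assay system – human M5 receptor in CHO-K1 cells · Read-out – % activation, ACh-normalized · Technique – Fluo-8 calcium fluorescence · Dosing – single-point, 3 µM nominal · Incubation – Fluo-8 loading 80 min at 37 °C plus 30 min room temperature · Repeats – singlicate, one well per test compound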
M5 ag – agonists of human muscarinic M5 receptor (CHRM5); AID 624037; activation, % at 3 µM; CHO-K1 hM5 cells, Fluo-8 calcium fluorescence; 0% DMSO wells, 100% maximal acetylcholine response; P08912; 0.19% of 360,000 active;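 active means activation above the run's mean over test compounds plus 3 SD, cut at about 23% in these data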;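 further: signal is peak over basal fluorescence ratio across the kinetic read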
M5 antag – blocks acetylcholine activation of human M5 receptor; P08912; CHO-hM5 cells, Fluo-8 calcium fluorescence, ACh EC80; inhibition, % at 3 µM; 0.59% of 360,000 active; AID 624040;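 active means inhibition above a per-plate cutoff, the mean of that plate's test compounds plus 3 SD, cut at about 27% in these data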;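 further: 0% = acetylcholine EC80 with DMSO and 100% = DMSO without agonist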
M4 ag – CHRM4 agonism in calcium assay. CHO-K1 hM4/Gqi5, Fluo-8 calcium fluorescence; vehicle 0%, full acetylcholine response 100%. 0.14% of 360,000 active. activation, % at 3 µM. P08173. AID 624127;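 active means activation above the run mean over all test wells plus 3 SD, cut at about 32% in these data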;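 further: peak over basal fluorescence ratio per well then scaled between controls; 0% = DMSO wells and 100% = acetylcholine at EC100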
Active calls of the source: *. A selection: hits, their analogues and other compounds. The true share with any hit is near 1.8%.

SMILES	M4 PAM	CHRM4 antagonist	CHRM5 PAM	M5 ag	M5 antag	M4 ag
COc1cccc2c1C(=O)c1c(O)c3c(c(O)c1C2=O)C[C@@](O)(C(=O)CO)C[C@@H]3O[C@H]1C[C@H](N)[C@@H](O)[C@H](C)O1	-1	8	-3	5	10	8
CC[N+](CC)(CC)CCOc1ccc(/C=C/c2ccccc2)cc1	-14	27*	-18	-1	95*	1
CNC(=O)c1cc(C(=O)c2ccc(C(F)(F)F)cc2F)c[nH]1	5	5	-4	0	9	2
CCOc1ccc(C2C(C#N)=C(N)Oc3cc(C)n(Cc4ccco4)c(=O)c32)cc1OC (stereo not given)	-6	3	0	1	-4	0
Cc1ccc(CNc2nc(NCc3ccccc3)nc3ccsc23)c(C)c1	-13	28*	-18	9	28*	22
CCN(CC)CCCNc1nc2ccccc2c2[nH]c3ccc(OC)cc3c12	-4	-10	0	1	0	8
CCOC(=O)[C@H]1[C@H]2COc3ccc(OC)cc3[C@@H]2N2C(=O)CN(Cc3ccc(F)cc3)C(=O)[C@@]12C	-16	42*	-11	-11	10	6
Cc1ccc2c(c1)cc1c(=O)n(CC(=O)NCCCc3ccccc3)nc(C)n12	-10	32*	-11	3	4	19
COc1ccccc1NS(=O)(=O)c1cccc(-n2c(O)c(C=Nc3ccccc3C(=O)O)c3ccccc3c2=O)c1	36*	1	9	-1	-3	-2
COc1ccc(C(=O)OCC(=O)Nc2cccc(S(=O)(=O)NC3=NCCCCC3)c2)cc1[N+](=O)[O-]	-1	-18	-2	-4	-4	4
Cc1csc(=O)n1CC(=O)OCc1nnc(-c2ccc([N+](=O)[O-])cc2)o1	23*	-12	3	3	9	2
Cc1cccc(NC(=O)CCSc2ccccc2)c1C	-5	1	4	-4	0	-1
CCCCCOc1ccc(C(=O)Nc2ccc(N3CCOCC3)cc2N2CCOCC2)cc1	9	-7	0	0	0	1
Cc1cccc(NC(=O)CSc2nccn2Cc2ccco2)c1C	19*	2	20*	-2	-37	1
Cc1nc(C)c(-c2ccc(SCC(=O)Nc3ccc(C)c(Cl)c3)nn2)s1	0	9	-1	-2	1	4
O=[N+]([O-])c1ccc(N/N=C/C=C/c2ccco2)cc1	-16	21	-23	29*	32*	38*
CC(=O)Nc1ccc(NC(=O)C(C)OC(=O)CNC(=O)c2cccs2)cc1 (stereo not given)	7	-2	-32	-8	97*	0
CCCCCC(=O)N1C[C@@H](n2cc(COC(=O)c3ccccc3)nn2)[C@H](O)C[C@@H]1c1ccc(Cl)cc1	-10	-3	-7	-1	-5	10
COc1cccc2c1C(=O)c1c(O)c3c(c(O)c1C2=O)CC(O)(C(=O)CO)CC3OC1CC(N(C)C)C(O)C(C)O1 (stereo not given)	-3	7	-32	55*	35*	13
CS(=O)(=O)N1CC2CCCN2c2ccc(C(F)(F)F)cc21 (stereo not given)	11	-12	2	-3	6	3
CCOC(=O)C1CCCN(C(=O)Cc2ccc(C)cc2)C1 (stereo not given)	1	8	9	-3	-7	0
CCCNC(=O)c1cccc(COCC(F)(F)F)c1	5	2	34*	-4	-8	1
CC(Oc1ccccc1)c1nnc(SCC(=O)NC2CC2)n1C (stereo not given)	20*	1	-7	-4	3	2
NCC(c1ccc(Cl)cc1Cl)c1c[nH]c2ccccc12 (stereo not given)	-11	17	-2	11	8	35*
COc1ccc(NC(=O)c2c(NC(=O)CNCC(C)C)sc3c2CCC3)c(OC)c1	16	-5	9	4	-11	0
Cc1ccc(C2N3CC4([N+](=O)[O-])CN2CC([N+](=O)[O-])(C3)C4(C)C)cc1 (stereo not given)	3	-12	-6	-1	15	1
CCOC(=O)C1CCCN(C2CCN(Cc3nc(-c4ccccc4)no3)CC2)C1 (stereo not given)	-12	14	-18	-10	45*	1

Source: PubChem
